Assay [1] has as its target T1, Aromatase (Homo sapiens, UniProt P11511).
T1 sequence (P11511 whole entry): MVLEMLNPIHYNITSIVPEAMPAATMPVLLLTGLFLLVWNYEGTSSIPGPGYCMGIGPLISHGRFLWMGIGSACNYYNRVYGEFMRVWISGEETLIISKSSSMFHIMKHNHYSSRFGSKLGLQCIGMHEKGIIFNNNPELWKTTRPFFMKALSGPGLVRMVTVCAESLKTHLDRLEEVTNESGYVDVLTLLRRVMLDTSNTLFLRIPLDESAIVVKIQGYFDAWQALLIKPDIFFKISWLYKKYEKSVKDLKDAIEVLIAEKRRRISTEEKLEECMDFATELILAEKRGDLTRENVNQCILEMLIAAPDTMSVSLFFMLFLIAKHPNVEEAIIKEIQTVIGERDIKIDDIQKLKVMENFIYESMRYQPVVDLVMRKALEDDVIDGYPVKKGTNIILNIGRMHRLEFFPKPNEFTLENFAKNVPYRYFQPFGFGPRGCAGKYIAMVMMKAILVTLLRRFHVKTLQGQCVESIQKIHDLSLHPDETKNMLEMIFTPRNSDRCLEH
In words: Binding affinity for aromatase cytochrome P45019A1 by analysis of Dixon plot.

Assay [2] deals with T1, Aromatase. In words: In vitro competitive inhibitory activity was measured on Cytochrome P450 19A1 of human placental microsomes.
For assay [3], the target named is T1, Aromatase. In words: The binding affinity was determined on Cytochrome P450 19A1 by analysis of Dixon plot.
Assay [4] deals with T1, Aromatase. In words: Time dependent inactivation of Cytochrome P450 19A1 was obtained by Kitz-Wilson plot.
Assay [5] deals with T1, Aromatase. In words: Time dependent inactivation of aromatase cytochrome P450 19A1 from Kitz-Wilson plot. A digest of the protocol: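 Human placental microsomes (105000g pellet, washed with 0.05 mM dithiothreitol, lyophilized) incubated with inhibitor plus NADPH in 67 mM phosphate buffer in air. Residual aromatase activity then measured in 5-min kinetic assay by 3H2O release from [1β-3H]androstenedione. Pseudo-first-order loss over first 12 min analysed by Kitz-Wilson method. Double-reciprocal plot of kobs versus inhibitor concentration gave kinact and Ki. Points are means of duplicates.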

On to `CC12CCC3C(CC=C4CCCCC43CO)C1CCC2O` (stereo unspecified), for which the Ki at Aromatase [1] is 9.8 µM. The compound further returned an IC50 at Aromatase [2] of 62 µM.
In the case of `CC12CCC3C4CCC=CC4=CC(=O)C3C1CCC2=O` (stereo unspecified), the concentration for half-maximal inhibition (IC50) on Aromatase [2] is 33 µM. In addition, the Ki on Aromatase [3] amounted to 3 µM.
In the case of `CC12CCC3C(C(=O)C=C4C=CCCC43C)C1CCC2=O` (stereo unspecified), the Ki at Aromatase [4] worked out at 0.18 µM; on Aromatase [3], 0.22 µM. The kinact on Aromatase [4] is 0.00198 s⁻¹. This compound also displayed an IC50 at Aromatase [2] of 1.8 µM.
`CC12CCC=CC1=CC(=O)C1C2CCC2(C)C1CC[C@@H]2O` (stereo partly specified) gave an IC50 on Aromatase [2] of 42 µM. Further, at Aromatase [3], the Ki was determined as 5.3 µM.
`CC12CCC3C(CC=C4C=CCCC43C)C1CCC2=O` (stereo unspecified) had an IC50 on Aromatase [2] of 0.34 µM. The same compound registered a Ki at Aromatase [3] of 0.058 µM.
In turn, `CC12CCC3C(C(=O)C=C4CCCCC43CO)C1CCC2O` (stereo unspecified) yielded an IC50 at Aromatase [2] of 140 µM. The Ki on Aromatase [3] stood at 45 µM.
On Aromatase [2], `CC12CCC3C(C(=O)C=C4C=CCCC43C=O)C1CCC2=O` (stereo unspecified) came in with an IC50 of 11 µM. For the same compound, the Ki on Aromatase [3] amounted to 1.8 µM; on Aromatase [5] it was 2.9 µM. Also, the kinact at Aromatase [5] is 0.00315 s⁻¹.
Take `CC12CCC3C(C(=O)C=C4CCCCC43CO)C1CCC2=O` (stereo unspecified): on Aromatase [4], the Ki is 11 µM and the kinact is 0.000967 s⁻¹. Besides, on Aromatase [2], the IC50 was determined as 56 µM. On Aromatase [3], this compound returned a Ki of 11 µM.
Compound `C[C@]12CCC(=O)C=C1CC[C@@H]1[C@@H]2CC[C@]2(C)C(=O)CC[C@@H]12` [ANDROSTENEDIONE] registered a Ki on Aromatase [1] of 0.02 µM. The IC50 at Aromatase [2] was 0.3 µM.
The compound `CC12CCC=CC1=CCC1C2CCC2(C)C1CC[C@@H]2O` (stereo partly specified) showed an IC50 on Aromatase [2] of 18 µM. Moreover, the Ki at Aromatase [3] came out at 2 µM.
Take `C[C@]12CCCCC1=CC[C@@H]1[C@@H]2CC[C@]2(C)C(=O)CC[C@@H]12`: the IC50 at Aromatase [2] was determined as 0.66 µM. For the same compound, the Ki at Aromatase [3] was 0.12 µM.
`CC12CCC3C(C(=O)C=C4C=CCCC43CO)C1CCC2=O` (stereo unspecified) returned an IC50 at Aromatase [2] of 60 µM. Further, the Ki at Aromatase [3] turned out to be 15 µM. For the same compound, at Aromatase [5], the Ki came to 7 µM and the kinact is 0.00147 s⁻¹.
On to `C[C@]12CC[C@H]3[C@@H](CC=C4CCCC[C@@]43CO)[C@@H]1CCC2=O`, for which, on Aromatase [2], the IC50 stood at 6.9 µM. The compound also had a Ki at Aromatase [3] of 1 µM.
For `CC12CCC3C4CCCCC4=CC(=O)C3C1CCC2=O` (stereo unspecified), on Aromatase [4], the Ki was found to be 2.6 µM and the kinact was 0.00113 s⁻¹. Also, the IC50 at Aromatase [2] was determined as 28 µM. The compound further had a Ki on Aromatase [3] of 2.4 µM.
With `CC12CCC3C(CC=C4CCCCC43C)C1C[C@@H](Br)C2=O` (stereo partly specified), the IC50 on Aromatase [2] is 55 µM. Besides, the Ki on Aromatase [3] amounted to 11 µM.
In turn, `CC12CCC3C4CCC(=O)C=C4CCC3C1CCC2=O` (stereo unspecified) showed a Ki at Aromatase [1] of 0.14 µM. The compound further had an IC50 at Aromatase [2] of 1.2 µM.
In the case of `CC12CCCCC1=CCC1C2CCC2(C)C(O)CCC12` (stereo unspecified), the IC50 on Aromatase [2] was 30 µM. The same compound returned a Ki on Aromatase [3] of 3 µM.
In the case of `CC12CCC3C(C(=O)C=C4CCCCC43C)C1CCC2=O` (stereo unspecified), at Aromatase [4], the Ki came to 0.15 µM and the kinact is 0.00115 s⁻¹. On Aromatase [2], this compound registered an IC50 of 1.8 µM. Also, at Aromatase [3], the Ki is 0.25 µM.
Regarding `CC12CCC3C(CC=C4CCCCC43C=O)C1CCC2=O` (stereo unspecified), the Ki on Aromatase [1] worked out at 1.4 µM. For the same compound, the IC50 on Aromatase [2] was found to be 9 µM.
Take `CC12CCC3C(C(=O)C=C4CCCCC43C=O)C1CCC2=O` (stereo unspecified): at Aromatase [4], the Ki amounted to 20 µM and the kinact is 0.00238 s⁻¹. At Aromatase [2], the IC50 turned out to be 60 µM. On Aromatase [3], the Ki stood at 13 µM.
The compound `CC12CCCCC1=CC(=O)C1C2CCC2(C)C(O)CCC12` (stereo unspecified) returned an IC50 on Aromatase [2] of 42 µM. The Ki on Aromatase [3] was 5.5 µM.

What is called IC50 is the midpoint of a concentration-inhibition curve. By kinact is commonly meant the maximal first-order rate at which the target is inactivated.
